Measured values published in publication PMC5381633 (Genome Biology and Evolution, 2017).

Key:
tunicate LXR = details: ref Reschly et al. 2008; cited from earlier work
L. japonicum LXR = biological target: T1, L. japonicum LXR (Lethenteron camtschaticum, UniProt A0A1S6EKM6); assay: GAL4-LBD chimeric receptor luciferase transactivation assay in COS-1 cells; assay type: cell-based
T1 sequence (A0A1S6EKM6 89-387): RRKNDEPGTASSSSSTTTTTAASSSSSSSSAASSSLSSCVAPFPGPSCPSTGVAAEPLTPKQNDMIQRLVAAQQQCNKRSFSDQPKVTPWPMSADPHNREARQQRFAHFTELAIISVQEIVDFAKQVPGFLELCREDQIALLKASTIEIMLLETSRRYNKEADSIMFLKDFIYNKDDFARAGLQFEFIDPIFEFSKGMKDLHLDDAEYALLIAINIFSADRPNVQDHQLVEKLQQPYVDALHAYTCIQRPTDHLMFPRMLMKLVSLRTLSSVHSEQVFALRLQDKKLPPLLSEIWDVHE
Outline: (§1)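 The receptor's ligand-binding domain plus hinge was fused to the GAL4 DBD in pBIND. COS-1 cells were seeded 24 h before lipofection with 500 ng receptor plasmid and 1,000 ng GAL4UAS-luc2P reporter. After 5 h, medium became phenol red-free DMEM/10% charcoal-stripped FBS with compound in DMSO (oxysterols 10^1–10^5.5 nM). Dual-luciferase was read 24 h post-transfection, in triplicate over three experiments, as mean ± SE. EC50 came from sigmoidal dose–response curves. Normalized fold activation was compared by one-way ANOVA/Holm–Sidak.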

LXRα = details: human and mouse LXRs; ref Reschly et al. 2008; cited from earlier work
LXRβ = details: human and mouse LXRs; ref Reschly et al. 2008; cited from earlier work
B. lanceolatum LXR = biological target: T2, B. lanceolatum LXR (Branchiostoma lanceolatum, UniProt A0A8J9ZB24); assay: GAL4-LBD chimeric receptor luciferase transactivation assay in COS-1 cells; assay type: cell-based
T2 sequence (A0A8J9ZB24 168-437): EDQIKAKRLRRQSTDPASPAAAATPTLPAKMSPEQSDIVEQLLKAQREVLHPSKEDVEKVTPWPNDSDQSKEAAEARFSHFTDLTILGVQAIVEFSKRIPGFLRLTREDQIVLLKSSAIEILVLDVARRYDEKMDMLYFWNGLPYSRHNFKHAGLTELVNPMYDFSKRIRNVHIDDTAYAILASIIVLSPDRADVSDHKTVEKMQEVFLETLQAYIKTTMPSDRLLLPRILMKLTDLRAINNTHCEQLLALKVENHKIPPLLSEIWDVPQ
Outline: as §1

L. erinacea LXRβ = biological target: T3, L. erinacea LXRβ (Leucoraja erinacea, UniProt A0A1S6EKM5); assay: as above; assay type: cell-based; details: all tested concentrations, P < 0.001
T3 sequence (A0A1S6EKM5 2-271): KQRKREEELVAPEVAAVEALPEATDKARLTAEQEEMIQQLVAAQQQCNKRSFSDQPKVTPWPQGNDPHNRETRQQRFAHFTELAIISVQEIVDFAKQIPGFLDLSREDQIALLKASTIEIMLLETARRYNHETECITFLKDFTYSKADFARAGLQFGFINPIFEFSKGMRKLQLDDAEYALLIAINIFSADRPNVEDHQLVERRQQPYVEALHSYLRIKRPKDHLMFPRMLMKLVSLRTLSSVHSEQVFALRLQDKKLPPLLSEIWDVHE
Outline: as §1

L. erinacea LXRα = biological target: T4, L. erinacea LXRα (Leucoraja erinacea, UniProt A0A1S6EKM1); assay: as above; assay type: cell-based; details: all tested concentrations, P < 0.001
T4 sequence (A0A1S6EKM1 181-451): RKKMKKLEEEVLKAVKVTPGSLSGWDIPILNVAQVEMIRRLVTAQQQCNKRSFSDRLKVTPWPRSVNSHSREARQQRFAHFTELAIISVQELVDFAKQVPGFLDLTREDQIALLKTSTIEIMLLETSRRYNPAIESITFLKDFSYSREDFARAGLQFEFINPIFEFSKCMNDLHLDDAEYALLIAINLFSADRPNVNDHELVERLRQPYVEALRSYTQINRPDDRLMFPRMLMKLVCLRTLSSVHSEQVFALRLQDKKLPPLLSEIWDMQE
Outline: as §1

Row | Compound | activation of tunicate LXR (in words) (tunicate LXR) | transcriptional activation of lamprey LXR (in words) (L. japonicum LXR) | activation of LXRα (in words) (LXRα) | activation of LXRβ (in words) (LXRβ) | further results
1 | O=Cc1c2[nH]c3ccccc3c2cc2[nH]c3ccccc3c12 [6-Formylindolo(3,2-b)carbazole] | strongly activated |  |  |  | 
2 | C[C@H](CC[C@@H]1OC1(C)C)[C@H]1CC[C@H]2[C@@H]3CC=C4C[C@@H](O)CC[C@]4(C)[C@H]3CC[C@]12C [24,25-EC, 24(S),25-epoxycholesterol] |  | strongly induced | robustly activated | robustly activated | 
3 | CC(C)[C@@H](O)CC[C@@H](C)[C@H]1CC[C@H]2[C@@H]3CC=C4C[C@@H](O)CC[C@]4(C)[C@H]3CC[C@]12C [24-HC, 24(S)-hydroxycholesterol] |  | strongly induced | robustly activated | robustly activated | transcriptional activation of amphioxus LXR (in words) (B. lanceolatum LXR): residually, but significantly, activated
4 | C[C@H](CCCC(C)(C)O)[C@H]1CC[C@H]2[C@@H]3CC=C4C[C@@H](O)CC[C@]4(C)[C@H]3CC[C@]12C [25-HC, 25-hydroxycholesterol] |  | prominent and statistically significant (P < 0.001), yet only at higher concentrations | lower transcriptional responses | lower transcriptional responses | 
5 | O=S(=O)(c1ccccc1)N(CC(F)(F)F)c1ccc(C(O)(C(F)(F)F)C(F)(F)F)cc1 [T0901317] |  | significant activations |  |  | agonistic response, little skate LXRβ (in words) (L. erinacea LXRβ): significant activations; agonistic response, little skate LXRα (in words) (L. erinacea LXRα): significant activations
6 | C[C@@]12CCC[C@H]1[C@@H]1CC[C@H]3C[C@@H](O)CC[C@]3(C)[C@H]1CC2 [androstanol] | induced |  |  |  | 
7 | C[C@]12CC[C@@H](O)C[C@@H]1CC[C@@H]1[C@@H]2CC[C@]2(C)C=CC[C@@H]12 [androstenol] | induced |  |  |  | 
